Test results published in ChEMBL document CHEMBL1127691, “Discovery, synthesis, and bioactivity of bis(heteroaryl)piperazines. 1. A novel class of non-nucleoside HIV-1 reverse transcriptase inhibitors” (J Med Chem, 1994).
pEC50: −log10 of the molar value.

What was measured:
MT2 [1] = assay: Tested for the drug concentration required to decrease HIV-1IIIb infected MT-2 cell viability compared to uninfected controls; assay type: functional; conditions: Homo sapiens
How it was run: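 MT-2 cells with HIV-1 IIIb (MOI 0.001), 4-day culture. Viability by trypan blue exclusion. CC50 is the concentration lowering viability relative to uninfected controls; mostly estimated.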

MT2 [2] = assay: Effective antiviral dose required to block the spread of HIV-1 IIIb infection in MT-2 cells by monitoring the formation of syncytia; assay type: functional; conditions: Homo sapiens, read-out: ED50 (the source's name)
How it was run: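 MT-2 cells infected with HIV-1 IIIb at MOI 0.001, held at 37 °C in 5% CO2. Syncytium formation scored 4 days post-infection, at peak cytopathic effect. ED50 is the dose giving 50% reduction in syncytia; some values were estimated, and ">" means 50% was not reached at the top concentration.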

[3] = Selective index is the ratio of inhibitory concentrations of cellular DNA polymerase alpha to HIV-1 reverse transcriptase
How it was run: (§1)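 Index = IC50 for cellular DNA polymerase α or δ divided by IC50 for HIV-1 RT. RT IC50 measured with recombinant RT and poly(rA):oligo(dT)10 template:primer.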

[4] = tested on: Human immunodeficiency virus 1; assay: Effective antiviral dose required to block the spread of HIV-1D34 infection in human peripheral blood mononuclear cells; assay type: functional; conditions: read-out: ED50 (the source's name)
How it was run: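 PBMC (1 × 10^6 cells) infected with HIV-1 D34 inoculum containing 1 ng p24, cultured at 37 °C in 5% CO2. Replication read as supernatant p24 at day 4. ED50 = 50% effective antiviral dose, estimated in some cases.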

[5] = Selective index is the ratio of inhibitory concentrations of cellular DNA polymerase delta to HIV-1 reverse transcriptase; how it was run: as §1
[6] = biological target: Human immunodeficiency virus type 1 reverse transcriptase (Human immunodeficiency virus 1) (UniProt Q72547); assay: In vitro inhibitory activity against HIV-1 reverse transcriptase at 100 uM
How it was run: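 Recombinant HIV-1 RT (p51/p66 heterodimer, 90–95% pure, 0.0274 μM) with poly(rA) 10 μg/mL and (dT)10 primer 5 μg/mL; 8 μM α-35S-dTTP, 50 mM Tris-HCl pH 8.3, 10 mM MgCl2, 60 mM NaCl, 20 mM DTT, 0.05% NP-40. 37 °C, 15 min; TCA-precipitated label counted on filters. Percent inhibition at 100 μM, mean of at least two determinations.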

[7] = Tested for the drug concentration required to decrease […] infected human peripheral blood mononuclear cell viability compared to uninfected controls; assay type: functional
How it was run: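 Uninfected and HIV-1 D34-infected PBMC at 37 °C, 5% CO2. Viability taken from mitogen-stimulated cell proliferation. CC50 is the concentration lowering viability relative to uninfected controls; mostly estimated.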

Structure (SMILES)	pEC50 [4]	inhibition [6]	CC50 [7]	also measured
COc1ccc2[nH]c(C(=O)N3CCN(c4ncccc4NC(C)(C)C)CC3)cc2c1	8.00	86%	–	CC50 (MT2 [1]): > 22 µM; pEC50 (MT2 [2]): 6.66; Selectivity index [3]: > 83; Selectivity index [5]: > 83
CCc1ccccc1N1CCN(C(=O)c2cc3ccccc3[nH]2)CC1	–	0%	–	–
N#Cc1cccnc1N1CCN(C(=O)c2cc3ccccc3[nH]2)CC1	–	5%	–	–
COc1ccc(N2CCN(C(=O)c3cc4ccccc4[nH]3)CC2)c(OC)c1	–	7%	–	–
CNC(=O)c1cccnc1N1CCN(C(=O)c2cc3ccccc3[nH]2)CC1	–	0%	–	–
CCNc1cccnc1N1CCN(C(=O)c2ccc[nH]2)CC1	< 6.00	87%	> 100 µM	–
CC(C)C(=O)c1cccnc1N1CCN(C(=O)c2cc3ccccc3[nH]2)CC1	–	26%	–	–
CC(C)Nc1cc(F)ccc1N1CCN(C(=O)c2cc3ccccc3[nH]2)CC1	7.00	83%	> 10 µM	–
CCNc1cccnc1N1CCN(C(=O)c2nc3ccccc3o2)CC1	–	0%	–	–
O=C(c1cc2ccccc2[nH]1)N1CCN(c2ncccc2NCC2CC2)CC1	8.00	71%	> 100 µM	–
CCNc1ccccc1N1CCN(C(=O)c2cc3ccccc3[nH]2)CC1	6.00	78%	> 100 µM	–
COc1ccc2[nH]c(C(=O)N3CCN(c4ncccc4NC(C)C)CC3)cc2c1	9.00	97%	–	CC50 (MT2 [1]): > 25 µM; pEC50 (MT2 [2]): 6.52; Selectivity index [3]: 1500; Selectivity index [5]: 8000
CCNc1cccnc1N1CCN(C(=O)c2ccc3[nH]ccc3c2)CC1	~5.00	45%	> 100 µM	–
CC(C)(C)Nc1cccnc1N1CCN(C(=O)c2cc3cc(F)ccc3[nH]2)CC1	8.00	89%	–	CC50 (MT2 [1]): > 23 µM; pEC50 (MT2 [2]): 6.64; Selectivity index [3]: 233; Selectivity index [5]: 1670
CC(=O)c1cccnc1N1CCN(C(=O)c2cc3ccccc3[nH]2)CC1	–	30%	–	–
CCNc1cccnc1N1CCN(C(=O)c2cc3cc(F)ccc3[nH]2)CC1	9.00	93%	–	CC50 (MT2 [1]): > 27 µM; pEC50 (MT2 [2]): > 6.52; Selectivity index [3]: 220; Selectivity index [5]: 1670
CCC(CC)Nc1cccnc1N1CCN(C(=O)c2cc3ccccc3[nH]2)CC1	7.00	82%	> 10 µM	–
O=C(c1cc2ccccc2[nH]1)N1CCN(c2ncccc2NCc2ccccc2)CC1	–	14%	–	–
COc1c(C)cc(CN2CCN(c3ncccn3)CC2)cc1C	–	0%	–	–
CCOC(=O)c1cccnc1N1CCN(C(=O)c2cc3ccccc3[nH]2)CC1	–	68%	–	–
N#Cc1ccccc1N1CCN(C(=O)c2cc3ccccc3[nH]2)CC1	–	0%	–	–
CCC(=O)c1cccnc1N1CCN(C(=O)c2cc3ccccc3[nH]2)CC1	–	40%	–	–
CCCNc1cccnc1N1CCN(Cc2cc(C)c(OC)c(C)c2)CC1	–	60%	–	–

Structure (SMILES)	pEC50 [4]	inhibition [6]	CC50 [7]	also measured
COC(=O)c1cccnc1N1CCN(C(=O)c2cc3ccccc3[nH]2)CC1	–	82%	–	–
CC(C)Nc1cnnc(N2CCN(C(=O)c3ccc4[nH]ccc4c3)CC2)c1	–	39%	–	–
CC(C)Nc1ccc(N2CCN(C(=O)c3ccc4[nH]ccc4c3)CC2)nc1	–	0%	–	–
Nc1cccnc1N1CCN(C(=O)c2cc3ccccc3[nH]2)CC1	< 5.00	20%	> 100 µM	–
CCNc1cccnc1N1CCN(C(=O)c2cnccn2)CC1	–	0%	–	–
CCNc1cccnc1N1CCN(C(=O)c2cc(C)c(OC)c(C)c2)CC1	6.00	69%	> 100 µM	–
COc1c(C)cc(CN2CCN(c3ncccc3NC(C)C)CC2)cc1C	6.00	84%	~10 µM	–
CC(C)NCc1cccnc1N1CCN(C(=O)c2cc3ccccc3[nH]2)CC1	–	0%	–	–
CCNc1cccnc1N1CCN(C(=O)c2nc3ccccc3s2)CC1	–	0%	–	–
CCCNc1cccnc1N1CCN(C(=O)c2cc3ccccc3[nH]2)CC1	7.00	64%	> 100 µM	–
CCNc1cccnc1N1CCN(C(=O)c2cnc3ccccc3c2)CC1	–	14%	–	–
CCNc1cccnc1N1CCN(C(=O)c2cccs2)CC1	~5.00	60%	> 100 µM	–
CCC(C)Nc1cccnc1N1CCN(C(=O)c2cc3ccccc3[nH]2)CC1 (configuration not stated)	8.00	95%	> 10 µM	–
CCNc1cccnc1N1CCN(C(=O)c2nc3ccccc3[nH]2)CC1	5.00	69%	> 10 µM	–
CCNc1cccnc1N1CCN(C(=O)c2cc3ccccc3o2)CC1	5.00	37%	> 10 µM	–
CC(C)Nc1ccccc1N1CCN(C(=O)c2cc3ccccc3[nH]2)CC1	–	87%	–	–
O=C(c1cc2ccccc2[nH]1)N1CCN(c2ncccc2[N+](=O)[O-])CC1	–	5%	–	–
COc1c(C)cc(C(=O)N2CCN(c3ncccc3NC(C)C)CC2)cc1C	7.00	78%	> 10 µM	–
CC(C)Nc1ccc(F)cc1N1CCN(C(=O)c2cc3ccccc3[nH]2)CC1	7.00	77%	> 100 µM	–
CCNc1cccc(N2CCN(C(=O)c3ccc4[nH]ccc4c3)CC2)n1	–	0%	–	–
CCNc1cccnc1N1CCN(C(=O)c2cc3ccccc3oc2=O)CC1	–	16%	–	–
CCN(C(C)=O)c1cccnc1N1CCN(C(=O)c2cc3ccccc3[nH]2)CC1	–	8%	–	–
CC(=O)Nc1cccnc1N1CCN(C(=O)c2cc3ccccc3[nH]2)CC1	< 5.00	0%	> 100 µM	–

Structure (SMILES)	pEC50 [4]	inhibition [6]	CC50 [7]	also measured
O=C(c1cc2ccccc2[nH]1)N1CCN(c2ncccc2NCC(F)(F)F)CC1	6.00	40%	> 10 µM	–
CC(C)Nc1cc(C(F)(F)F)ccc1N1CCN(C(=O)c2cc3ccccc3[nH]2)CC1	~6.00	22%	> 10 µM	–
CNc1cccnc1N1CCN(C(=O)c2cc3ccccc3[nH]2)CC1	~6.00	85%	> 10 µM	–
CCOc1ccccc1N1CCN(C(=O)c2cc3ccccc3[nH]2)CC1	< 6.00	76%	< 10 µM	–
CCNc1cccnc1N1CCN(C(=O)c2cccc3cc[nH]c23)CC1	6.00	87%	> 100 µM	–
CCNc1cccnc1N1CCN(C(=O)c2c[nH]c3ccccc23)CC1	–	22%	–	–
CCNc1cccnc1N1CCN(C(=O)c2ccco2)CC1	< 5.00	39%	> 100 µM	–
COc1c(C)cc(C(=O)N2CCN(c3ccccn3)CC2)cc1C	< 5.00	5%	> 100 µM	–
CCNc1cccnc1N1CCN(Cc2cc3ccccc3[nH]2)CC1	6.00	64%	–	–
CCNc1cccnc1N1CCN(C(=O)c2ccc3ccccc3n2)CC1	–	0%	–	–
Cc1cn([C@H]2C[C@H](N=[N+]=[N-])[C@@H](CO)O2)c(=O)[nH]c1=O [ZIDOVUDINE]	9.00	–	10 µM	CC50 (MT2 [1]): 123 µM; pEC50 (MT2 [2]): 7.15
CC(C)(C)NC(=O)c1cccnc1N1CCN(C(=O)c2cc3ccccc3[nH]2)CC1	–	50%	–	–
COc1ccccc1N1CCN(C(=O)c2cc3ccccc3[nH]2)CC1	–	33%	–	–
CCN(CC)c1cccnc1N1CCN(C(=O)c2cc3ccccc3[nH]2)CC1	6.00	69%	> 10 µM	–
COc1c(C)cc(CN2CCN(c3ccccn3)CC2)cc1C	< 5.00	0%	> 100 µM	–
CCOc1ccccc1N1CCN(Cc2cc(C)c(OC)c(C)c2)CC1	–	0%	–	–
CCNc1cccnc1N1CCN(C(=O)c2ccc3ccccc3c2)CC1	5.00	74%	> 10 µM	–
CCNc1cccnc1N1CCN(C(=O)c2cc3ccccc3s2)CC1	5.00	50%	~100 µM	–
CC(C)(C)C(=O)c1cccnc1N1CCN(C(=O)c2cc3ccccc3[nH]2)CC1	–	58%	–	–
CCNc1cccnc1N1CCN(C(=O)c2cccc3[nH]ccc23)CC1	–	28%	–	–
CCOc1ccccc1N1CCN(C(=O)c2cc(C)c(OC)c(C)c2)CC1	< 6.00	0%	< 10 µM	–
CCNc1cccnc1N1CCN(C(=O)c2cc3c(C)c(OC)c(C)c(C)c3[nH]2)CC1	< 5.00	63%	> 10 µM	–
